Measurements published in ChEMBL document CHEMBL3098054, “The synthesis of novel taxoids for oral administration” (Bioorg Med Chem, 2014).

Legend:
MDR1 [1] = test: Apparent permeability from basolateral to apical side in MDCK cells expressing MDR1 at 5 uM after 90 mins; type: ADME, cell-based, Canis lupus familiaris; conditions: dog
In short: (§1)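 MDCK-MDR1 monolayers grown on polycarbonate filter Transwells, confluent 5 days after seeding, TEER >1000 Ω·cm² before use. MDCK-WT cells plated at 5.0 × 10⁴ cells/well and used after 6 days at TEER >200 Ω·cm². Transport run at 37 °C in HBSS pH 7.4 for 90 min, in both directions. Lucifer yellow permeability and TEER change served as monolayer integrity checks. Efflux ratio = Papp(B–A)/Papp(A–B).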

[2] = Apparent permeability from basolateral to apical side in wild-type MDCK cells at 5 uM after 90 mins; type: ADME, cell-based, Canis lupus familiaris; conditions: dog; in short: as §1
MDR1 [3] = test: Apparent permeability from apical to basolateral side in MDCK cells expressing MDR1 at 5 uM after 90 mins; type: ADME, cell-based, Canis lupus familiaris; conditions: dog; in short: as §1
[4] = Apparent permeability from apical to basolateral side in wild-type MDCK cells at 5 uM after 90 mins; type: ADME, cell-based, Canis lupus familiaris; conditions: dog; in short: as §1
MDR1 [5] = test: Efflux ratio of apparent permeability from basolateral to apical side over apical to basolateral side in MDCK cells expressing MDR1 at 5 uM after 90 mins; type: ADME, cell-based, Canis lupus familiaris; conditions: dog; in short: as §1
[6] = Efflux ratio of apparent permeability from basolateral to apical side over apical to basolateral side in wild-type MDCK cells at 5 uM after 90 mins; type: ADME, cell-based, Canis lupus familiaris; conditions: dog; in short: as §1
Caco-2 [7] = test: (§2) Apparent permeability from basolateral to apical side in human Caco2 cells at 10 uM after 90 mins by LC-MS/MS analysis; type: ADME, cell-based; conditions: caco-2, 1.5 h, 10 µM
Caco-2 [8] = test: (§3) Apparent permeability from apical to basolateral side in human Caco2 cells at 10 uM after 90 mins by LC-MS/MS analysis; type: ADME, cell-based; conditions: caco-2, 1.5 h, 10 µM
MCF7 [9] = test: Cytotoxicity against human MCF7 cells after 72 hrs by MTT assay; type: functional, cell-based; conditions: MCF7, 72 h
In short: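 MCF-7 cells exposed to compound for 72 h and read by MTT. At least six replicate wells per assay, run on three separate occasions. IC₅₀ given as mean with standard deviation.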

Caco-2 [10] = test: (§4) Efflux ratio of apparent permeability from basolateral to apical side over apical to basolateral side in human Caco2 cells at 10 uM after 90 mins by LC-MS/MS analysis; type: ADME, cell-based; conditions: caco-2, 1.5 h, 10 µM
In short: (§5)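 Caco-2 cells cultured 21 days on 24-well inserts, TEER >250 Ω·cm². Monolayers pre-incubated in HBSS pH 7.4 at 37 °C. Compound added to the donor side at 10 µM, 37 °C, 5% CO₂, 90 min, in the A-to-B and B-to-A directions. Donor and receiver levels measured by LC-MS/MS. Papp calculated from receiver amount, membrane area 0.7 cm², time and initial donor concentration. Efflux ratio = B–A/A–B.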

HeLa = test: Cytotoxicity against human HeLa cells at 1 uM after 72 hrs by MTT assay; type: functional; conditions: read-out: GI
In short: (§6)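 Cells plated at 2000–5000/well, attached overnight at 37 °C. DMSO stocks (100 mM) serially diluted in medium to a final 1 µM, tested in duplicate wells. Exposure 72 h at 37 °C, 5% CO₂. MTT (5 mg/mL, 10 µL) added for 4 h. Lysis in 10% SDS / 5% isopropanol / 0.012 N HCl, then OD read at 580–680 nm.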

[11] = target: ATP-dependent translocase ABCB1 (Homo sapiens, UniProt P08183); test: Inhibition of MDR1 (unknown origin) expressed in MDCK cells at 10 uM after 90 mins; type: ADME, cell-based; conditions: 1.5 h
In short: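 P-gp inhibition measured as digoxin bidirectional transport across MDCK-MDR1 monolayers at 37 °C in HBSS pH 7.4, with test compound present at 10 µM. Read-out is the change in digoxin efflux ratio, Papp(B–A)/Papp(A–B).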

DU-145 = test: Cytotoxicity against human DU145 cells at 1 uM after 72 hrs by MTT assay; type: functional; conditions: DU-145, 72 h, read-out: GI; in short: as §6
HL-60 = test: Cytotoxicity against human HL60 cells at 1 uM after 72 hrs by MTT assay; type: functional; conditions: HL-60, 72 h, read-out: GI; in short: as §6
HT-29 = test: Cytotoxicity against human HT-29 cells at 1 uM after 72 hrs by MTT assay; type: functional; conditions: HT-29, 72 h, read-out: GI; in short: as §6
MCF7 [12] = test: Cytotoxicity against human MCF7 cells at 1 uM after 72 hrs by MTT assay; type: functional; conditions: MCF7, 72 h, read-out: GI; in short: as §6
A-375 = test: Cytotoxicity against human A375 cells at 1 uM after 72 hrs by MTT assay; type: functional; conditions: A-375, 72 h, read-out: GI
In short: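 Cells plated at 2000–5000/well, attached overnight at 37 °C. DMSO stocks (100 mM) serially diluted in medium to a final 1 µM, tested in duplicate wells. MTT (5 mg/mL, 10 µL) added for 4 h. Lysis in 10% SDS / 5% isopropanol / 0.012 N HCl, then OD read at 580–680 nm.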

NCI-H460 = test: Cytotoxicity against human NCI-H460 cells at 1 uM after 72 hrs by MTT assay; type: functional; conditions: NCI-H460, 72 h, read-out: GI; in short: as §6
A2780 = test: Cytotoxicity against human A2780 cells at 1 uM after 72 hrs by MTT assay; type: functional; conditions: A2780, 72 h, read-out: GI; in short: as §6
[13] = as §2; type: ADME, cell-based, Caco-2; conditions: Caco-2
[14] = as §3; type: ADME, cell-based, Caco-2; conditions: Caco-2
[15] = as §4; type: ADME, cell-based, Caco-2; conditions: Caco-2; in short: as §5

Chain of ATP-dependent translocase ABCB1 (P08183 whole entry): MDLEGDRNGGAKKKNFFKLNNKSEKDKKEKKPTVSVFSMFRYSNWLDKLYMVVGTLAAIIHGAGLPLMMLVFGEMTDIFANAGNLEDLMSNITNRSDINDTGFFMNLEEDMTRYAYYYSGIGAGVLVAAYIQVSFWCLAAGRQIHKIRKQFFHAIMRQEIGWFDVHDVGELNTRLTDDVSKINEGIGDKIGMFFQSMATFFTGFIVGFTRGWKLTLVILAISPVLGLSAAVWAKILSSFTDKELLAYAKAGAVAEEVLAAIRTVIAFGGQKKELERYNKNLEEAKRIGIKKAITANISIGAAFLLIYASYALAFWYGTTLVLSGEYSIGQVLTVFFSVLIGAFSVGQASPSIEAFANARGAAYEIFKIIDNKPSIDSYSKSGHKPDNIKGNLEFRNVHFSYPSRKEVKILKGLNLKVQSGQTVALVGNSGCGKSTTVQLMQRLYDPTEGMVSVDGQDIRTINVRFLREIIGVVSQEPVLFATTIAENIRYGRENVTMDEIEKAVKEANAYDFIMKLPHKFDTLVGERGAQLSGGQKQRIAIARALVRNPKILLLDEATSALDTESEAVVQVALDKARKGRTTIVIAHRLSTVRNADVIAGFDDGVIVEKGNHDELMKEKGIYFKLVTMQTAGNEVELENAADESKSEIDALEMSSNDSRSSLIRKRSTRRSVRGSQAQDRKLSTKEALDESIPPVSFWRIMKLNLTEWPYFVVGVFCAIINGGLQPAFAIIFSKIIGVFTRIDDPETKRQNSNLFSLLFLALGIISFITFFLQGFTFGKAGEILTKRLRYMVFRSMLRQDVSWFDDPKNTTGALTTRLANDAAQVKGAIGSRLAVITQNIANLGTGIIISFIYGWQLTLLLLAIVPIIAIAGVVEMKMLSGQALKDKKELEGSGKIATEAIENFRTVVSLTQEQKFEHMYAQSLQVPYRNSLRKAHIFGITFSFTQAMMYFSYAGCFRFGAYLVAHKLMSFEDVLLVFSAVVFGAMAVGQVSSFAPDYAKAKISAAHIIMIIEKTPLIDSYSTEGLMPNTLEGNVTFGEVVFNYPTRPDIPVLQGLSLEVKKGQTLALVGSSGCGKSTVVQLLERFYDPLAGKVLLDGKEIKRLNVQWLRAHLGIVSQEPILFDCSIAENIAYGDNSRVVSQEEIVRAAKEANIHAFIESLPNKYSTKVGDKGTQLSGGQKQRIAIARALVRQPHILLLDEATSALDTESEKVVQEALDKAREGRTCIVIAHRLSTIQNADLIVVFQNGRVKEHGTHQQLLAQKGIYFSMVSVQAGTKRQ

Compound | Papp B→A at 1.5 h, 5 µM (MDR1 [1]) [×10⁻⁶ cm/s] | Papp B→A at 1.5 h, 5 µM [2] [×10⁻⁶ cm/s] | Papp A→B at 1.5 h, 5 µM (MDR1 [3]) [×10⁻⁶ cm/s] | Papp A→B at 1.5 h, 5 µM [4] [×10⁻⁶ cm/s] | efflux ratio at 1.5 h, 5 µM (MDR1 [5]) | efflux ratio at 1.5 h, 5 µM [6] | Papp (Caco-2 [7]) [×10⁻⁶ cm/s] | Papp (Caco-2 [8]) [×10⁻⁶ cm/s] | IC50 (MCF7 [9]) [nM] | Ratio (Caco-2 [10]) | inhibition of growth at 1 µM (HeLa) [%] | inhibition (INH) [11] | Papp B→A at 1.5 h, 10 µM [13] [×10⁻⁶ cm/s] | Papp A→B at 1.5 h, 10 µM [14] [×10⁻⁶ cm/s] | efflux ratio at 1.5 h, 10 µM [15] | other results
C[C@H]1O[C@@H](O[C@H]2[C@@H](O)C[C@H](O[C@H]3[C@@H](O)C[C@H](O[C@H]4CC[C@@]5(C)[C@H](CC[C@@H]6[C@@H]5C[C@@H](O)[C@]5(C)[C@@H](C7=CC(=O)OC7)CC[C@]65O)C4)O[C@@H]3C)O[C@@H]2C)C[C@H](O)[C@@H]1O [DIGOXIN] | 12.4 | 8.06 | 0.19 | 0.35 | 65.5 | 22.7 | – | – | – | – | – | – | – | – | – | –
CO[C@H]1C(=O)[C@]2(C)[C@@H](OC(=O)N(C)C)C[C@H]3OC[C@@]3(OC(C)=O)[C@H]2[C@H](OC(=O)c2ccccc2)[C@]2(O)C[C@H](OC(=O)[C@H](O)[C@H](CC(C)C)NC(=O)OC(C)(C)C)C(C)=C1C2(C)C | – | – | – | – | – | – | 30.9 | 10.7 | 13.3 | 1.59 | 102 | – | – | – | – | –
CO[C@H]1C(=O)[C@]2(C)[C@@H](OC(=O)N(C)C)C[C@H]3OC[C@@]3(OC(C)=O)[C@H]2[C@H](OC(=O)c2ccccc2)[C@]2(O)C[C@H](OC(=O)[C@H](O)[C@@H](NC(=O)OC(C)(C)C)c3ccccc3)C(C)=C1C2(C)C | 5.26 | 3.17 | 0.52 | 1.39 | 10.1 | 2.28 | 26 | 10.6 | 9.63 | 1.73 | 103 | Active | – | – | – | inhibition of growth at 1 µM (DU-145): 87.5%; inhibition of growth at 1 µM (HL-60): 97.8%; inhibition of growth at 1 µM (HT-29): 89.8%; inhibition of growth at 1 µM (MCF7 [12]): 102%; inhibition of growth at 1 µM (A-375): 90.4%; inhibition of growth at 1 µM (NCI-H460): 86.6%; inhibition of growth at 1 µM (A2780): 95.8%
CC(=O)O[C@H]1C(=O)[C@@]2(C)[C@H]([C@H](OC(=O)c3ccccc3)[C@]3(O)C[C@H](OC(=O)[C@H](O)[C@@H](NC(=O)c4ccccc4)c4ccccc4)C(C)=C1C3(C)C)[C@]1(OC(C)=O)CO[C@@H]1C[C@@H]2O [PACLITAXEL] | 44.1 | 29.8 | 0.13 | 0.09 | 334 | 344 | – | – | 7.05 | – | – | Not Active | 33.4 | 0.97 | 34.4 | –
CO[C@H]1C[C@H]2OC[C@@]2(OC(C)=O)[C@H]2[C@H](OC(=O)c3ccccc3)[C@]34OC(=O)O[C@H]3[C@H](OC(=O)[C@H](O)[C@@H](NC(=O)OC(C)(C)C)c3ccccc3)C(C)=C([C@@H](OC(=O)N(C)C)C(=O)[C@]12C)C4(C)C | 6.38 | 2.99 | 0.63 | 1.4 | 10.1 | 2.13 | – | – | 7.93 | – | – | Active | 33.5 | 16.4 | 2.04 | –
